Experimental data collected from several papers.
Compare with care: the assays were run in different laboratories.
Prostate-specific antigen: Prostate-specific antigen (Homo sapiens, UniProt P07288)
ADRA1D: Alpha-1D adrenergic receptor (ADRA1D, Homo sapiens, UniProt P25100)
SIGMAR1: Sigma non-opioid intracellular receptor 1 (SIGMAR1, Cavia porcellus, UniProt Q60492)
TMEM97: Sigma intracellular receptor 2 (TMEM97, Homo sapiens, UniProt Q5BJF2)
CASP7: Caspase-7 (CASP7, Homo sapiens, UniProt P55210)
ADRA2B: Alpha-2B adrenergic receptor (ADRA2B, Homo sapiens, UniProt P18089)

| Compound | target | effect on | action | method | pH | setting | Ki [nM] |
| --- | --- | --- | --- | --- | --- | --- | --- |
| CCCC[C@H](NC(=O)[C@H](CCC(N)=O)NC(=O)[C@H](CO)NC(=O)[C@H](C)NC(=O)CCCCCN)C(=O)N[C@@H](Cc1ccccc1)B(O)O | Prostate-specific antigen | enzyme activity | inhibitor | fluorescence | pH 7.8 | – | 310 |
| O=C1c2ccccc2CCCN1CCCCN1CCN(c2ccccn2)CC1 | ADRA1D | ligand displacement | – | radioligand | – | – | 980 |
| CN(Cc1ccc(NC(=O)C2=Cc3cc(-c4ccc(OCCCF)cc4)ccc3CCC2)cc1)C1CCOCC1 | SIGMAR1 | ligand displacement | – | radioligand | – | – | 1000 |
| CCCn1nc(C(=O)N2CCCCC2)c2c1CCC(NCCCNC)C2 (stereo not drawn) | TMEM97 | ligand displacement | – | radioligand | – | – | 1990 |
| O=C(NCCN1CCCCC1)c1cc(Br)ccc1OCCCF | SIGMAR1 | ligand displacement | – | radioligand | – | cell membranes | 52.9 |
| CCCC[C@H](NC(=O)[C@H](CCCCN)NC(=O)[C@H](CO)NC(=O)[C@H](CO)NC(=O)OCc1ccccc1)C(=O)N[C@@H](CCCBr)B(O)O | Prostate-specific antigen | enzyme activity | inhibitor | fluorescence | pH 7.8 | – | 24.2 |
| CCCn1nc(C(=O)N2CCCCC2)c2c1CCC(NCCc1ccncc1)C2 (stereo not drawn) | TMEM97 | ligand displacement | – | radioligand | – | – | > 10000 |
| O=c1c(O)c(-c2ccc(O)cc2)oc2cc(O)cc(O)c12 | CASP7 | enzyme activity | inhibitor | fluorescence | – | – | > 300000 |
| CN(Cc1ccc(NC(=O)C2=Cc3cc(-c4ccc(OCCCCCF)cc4)ccc3CCC2)cc1)C1CCOCC1 | SIGMAR1 | ligand displacement | – | radioligand | – | – | 320 |
| COc1cc2c(cc1OC)CN(CCCNC(=O)c1ccc(C(=O)c3ccc([N+](=O)[O-])cc3)cc1)CC2 | TMEM97 | ligand displacement | – | radioligand | – | cell membranes | 1200 |
| CCCCN1CCC(COC(=O)c2ccc(N)c(OCF)c2)CC1 | ADRA2B | cell-free assay | – | radioligand | – | – | > 10000 |
| CCCC[C@H](NC(=O)[C@H](CCC(N)=O)NC(=O)[C@H](CO)NC(=O)[C@H](C)NC(=O)CCCCCN)C(=O)N[C@@H](CCCBr)B(O)O | Prostate-specific antigen | enzyme activity | inhibitor | fluorescence | pH 7.8 | – | 52.1 |
| C#CCNCc1ccc(C(=O)c2ccc([N+](=O)[O-])cc2)cc1 | TMEM97 | ligand displacement | – | radioligand | – | cell membranes | > 10000 |
| COc1ccc(CO[C@H]2CCCN(Cc3cccc(C)c3)C2)cc1F | TMEM97 | ligand displacement | – | radioligand | – | cell membranes | 40 |
| COc1ccccc1N1CCN(CCCCN2CCc3ccccc3C2=O)CC1 | ADRA1D | ligand displacement | – | radioligand | – | – | 14.2 |
| O=C(c1ccc(CNCCCN2CCN(c3ccc(F)cc3)CC2)cc1)c1ccc([N+](=O)[O-])cc1 | TMEM97 | ligand displacement | – | radioligand | – | cell membranes | 34 |
| CCCC[C@H](NC(=O)[C@H](CCC(N)=O)NC(=O)[C@H](CO)NC(=O)CCCCCN)C(=O)N[C@@H](Cc1ccccc1)B(O)O | Prostate-specific antigen | enzyme activity | inhibitor | fluorescence | pH 7.8 | – | 22 |
| CNC(=O)[C@@]12C[C@@H]1[C@@H](n1cnc3c(NC)nc(C#Cc4ccccc4)nc31)[C@H](O)[C@@H]2O | SIGMAR1 | ligand displacement | – | radioligand | – | – | 7110 |
| CCCn1nc(C(=O)N2CCCCC2)c2c1CCC(Nc1ccc(N3CCCCC3)cc1)C2 (stereo not drawn) | TMEM97 | ligand displacement | – | radioligand | – | – | 787 |
| C#CCN(CCCN1CCN(C2CCCCC2)CC1)c1ccc(C(=O)c2ccccc2)cc1 | TMEM97 | ligand displacement | – | radioligand | – | cell membranes | 77.7 |
| CC(C)(C)Oc1cc(CCC(C)(C)N2Cc3ccc(S(C)(=O)=O)cc3C2)ccc1O | TMEM97 | ligand displacement | – | radioligand | – | cell membranes | 8.5 |
| CCCC[C@H](NC(=O)[C@H](CCC(N)=O)NC(=O)[C@H](CO)NC(=O)[C@H](Cc1ccccc1)NC(=O)CCCCCN)C(=O)N[C@@H](Cc1ccccc1)B(O)O | Prostate-specific antigen | enzyme activity | inhibitor | fluorescence | pH 7.8 | – | 61.5 |
| Nc1ccnc2ccccc12 | ADRA2B | ligand displacement | – | radioligand | – | cell membranes | 53800 |
| CCCC[C@H](NC(=O)[C@H](CCC(N)=O)NC(=O)[C@H](CO)NC(=O)C[C@@H](Cc1ccc2ccccc2c1)NC(=O)CCCCCN)C(=O)N[C@@H](Cc1ccccc1)B(O)O | Prostate-specific antigen | enzyme activity | inhibitor | fluorescence | pH 7.8 | – | 229 |
| Cc1cc(Oc2nccc3c2ccn3C)ccc1-c1c(C)c(=O)[nH]c(=O)n1C | Muscarinic acetylcholine receptor M3 (CHRM3, Homo sapiens, UniProt P20309) | ligand displacement | – | radioligand | – | – | 4200 |
| O=C(NCCN1CCCCC1)c1ccc(OCCCF)c(Br)c1 | SIGMAR1 | ligand displacement | – | radioligand | – | cell membranes | 23.3 |
| O=c1cc(-c2ccc(O)c(O)c2)oc2cc(O)cc(O)c12 | CASP7 | enzyme activity | inhibitor | fluorescence | – | – | 130000 |
| C[C@@H]1O[C@H](CNS(=O)(=O)c2ccc(CCn3cc(CCN4CCN(c5cc6c(cc5F)c(=O)c(C(=O)O)cn6C5CC5)CC4)nn3)s2)[C@@H](O)[C@H](O)[C@@H]1O | Fucose-binding lectin PA-IIL (lecB, Pseudomonas aeruginosa, UniProt Q9HYN5) | ligand displacement | – | FP | – | – | 890 |
| CCCC[C@H](NC(=O)[C@H](CCC(N)=O)NC(=O)[C@H](CO)NC(=O)[C@H](Cc1ccccc1)NC(=O)CCCCCN)C(=O)N[C@@H](CCCBr)B1O[C@@H]2C[C@@H]3C[C@@H](C3(C)C)[C@]2(C)O1 | Prostate-specific antigen | enzyme activity | inhibitor | fluorescence | pH 7.8 | – | 73.3 |
| CCOC(=O)[C@@]12C[C@@H]1[C@@H](n1cnc3c(NC)nc(C#Cc4ccc(Cl)s4)cc31)[C@H](O)[C@@H]2O | SIGMAR1 | ligand displacement | – | radioligand | – | – | 1040 |
